Experimental data as given in ChEMBL document CHEMBL3227936, “Actions of two dopamine derivatives at adreno- and cholinoceptors” (J Med Chem, 1979).
Calls of active or inactive are those of the source. No cut-off for these calls is given here.

Assays:
Gallus gallus [1] = species on record: Gallus gallus; assay: Agonist activity at cholinergic receptor in chicken biventer cervicis nerve muscle assessed as blockade of twitch accompanied with contracture at 10 to 200 ug/ml
Felis catus [2] = assay: Reduction of mean blood pressure in atropinized-cat at 0.2 to 3 mg/kg, iv in presence of phentolamine; assay type: functional, organism-based
In short: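 In atropinized cats (atropine 1 mg/kg) under chloralose–pentobarbitone anesthesia, drugs in acid saline pH 4.5 were given iv. Mean blood pressure responses were recorded with phentolamine 2 mg/kg.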

Felis catus [3] = assay: Reduction of mean blood pressure in cat at 0.2 to 3 mg/kg, iv; assay type: functional, organism-based
In short: (§1)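 Adult cats of either sex were anesthetized with α-chloralose 80 mg/kg plus sodium pentobarbitone 6 mg/kg ip, and nearly all were bilaterally vagotomized. Drugs were given iv via a femoral or brachial vein in acid-0.9% saline (pH 4.5). The sciatic nerve was stimulated to evoke soleus contractions, with maximal twitches at 0.1 Hz. Responses were recorded continuously.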

[4] = molecular target: T1, Acetylcholinesterase (Gallus gallus) (UniProt P36196); assay: Inhibition of acetylcholine esterase in chicken biventer cervicis muscle assessed as rate of acetylcholine hydrolysis at 1.3 X 10^-3 M by Ellman's method; conditions: Muscle tissue
T1 sequence (whole entry): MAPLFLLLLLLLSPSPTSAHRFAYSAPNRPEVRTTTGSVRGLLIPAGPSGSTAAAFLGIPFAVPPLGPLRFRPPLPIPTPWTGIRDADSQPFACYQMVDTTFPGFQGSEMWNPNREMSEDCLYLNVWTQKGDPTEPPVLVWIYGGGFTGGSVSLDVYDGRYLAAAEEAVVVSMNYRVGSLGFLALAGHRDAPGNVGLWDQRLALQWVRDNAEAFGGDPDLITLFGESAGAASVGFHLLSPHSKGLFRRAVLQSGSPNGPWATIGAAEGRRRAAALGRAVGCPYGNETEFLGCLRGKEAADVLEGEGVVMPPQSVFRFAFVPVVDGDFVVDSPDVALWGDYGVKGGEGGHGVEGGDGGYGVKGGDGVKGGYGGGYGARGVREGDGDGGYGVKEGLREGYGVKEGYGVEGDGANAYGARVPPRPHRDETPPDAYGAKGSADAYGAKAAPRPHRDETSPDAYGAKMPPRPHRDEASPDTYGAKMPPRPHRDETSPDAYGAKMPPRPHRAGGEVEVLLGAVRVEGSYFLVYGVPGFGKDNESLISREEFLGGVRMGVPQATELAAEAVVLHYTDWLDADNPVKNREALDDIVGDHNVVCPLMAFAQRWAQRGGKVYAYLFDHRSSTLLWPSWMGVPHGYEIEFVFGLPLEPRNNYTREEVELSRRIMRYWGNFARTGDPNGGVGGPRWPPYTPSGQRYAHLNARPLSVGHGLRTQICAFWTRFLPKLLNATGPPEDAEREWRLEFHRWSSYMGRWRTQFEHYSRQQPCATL
In short: (§2)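 Chick biventer cervicis muscle homogenates were assayed for cholinesterase with acetylthiocholine as substrate by Ellman's colorimetric method as modified by Gandiha et al. Absorbance change was read at 412 nm. Hydrolysis rates (µmol min^-1 g^-1) were compared with and without drug.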

Gallus gallus [5] = species on record: Gallus gallus; assay: Agonist activity at cholinergic receptor in chicken biventer cervicis nerve muscle assessed as blockade of twitch response at 10 to 200 ug/ml in presence of caffeine
Gallus gallus [6] = species on record: Gallus gallus; assay: Agonist activity at cholinergic receptor in chicken biventer cervicis nerve muscle assessed as blockade of twitch response at 10 to 200 ug/ml in presence of tetanus
Gallus gallus [7] = species on record: Gallus gallus; assay: Agonist activity at cholinergic receptor in chicken biventer cervicis nerve muscle assessed as blockade of twitch response at 10 to 200 ug/ml in presence of physostigmine
Felis catus [8] = assay: Reduction of twitch tension in soleus muscle of electrically stimulated cat at 0.2 to 3 mg/kg, iv in presence of antagonist propranolol; assay type: functional, organism-based
In short: (§3)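 In chloralose–pentobarbitone anesthetized cats, the sciatic nerve was stimulated to evoke soleus contractions. Drugs were given iv in acid saline pH 4.5, and responses were recorded after propranolol 0.4 mg/kg.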

Felis catus [9] = assay: Reduction of heart rate in cat at 0.2 to 3 mg/kg, iv; assay type: functional, organism-based; in short: as §1
Felis catus [10] = assay: Reduction of heart rate in cat at 0.2 to 3 mg/kg, iv in presence of atropine; assay type: functional, organism-based
In short: (§4)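 Cats were anesthetized with α-chloralose 80 mg/kg plus pentobarbitone 6 mg/kg ip and vagotomized. Drugs were given iv in acid saline pH 4.5. Heart rate and blood pressure responses were recorded before and after atropine 1 mg/kg.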

Felis catus [11] = assay: Reduction of mean blood pressure in cat at 0.2 to 3 mg/kg, iv in presence of atropine; assay type: functional, organism-based; in short: as §4
Cavia porcellus [12] = species on record: Cavia porcellus; assay: Agonist activity at muscarinic acetylcholine receptor in guinea pig ileum smooth muscle assessed as contraction; assay type: tissue-based
In short: (§5)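 Guinea pig ileum segments were kept in Tyrode solution at 32 °C and bubbled with air. Isotonic contractions to cholinergic agonists were recorded, and log concentration–effect curves were built. Points are means of at least four experiments.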

Felis catus [13] = assay: Reduction of twitch tension in soleus muscle of electrically stimulated cat at 0.2 to 3 mg/kg, iv; assay type: functional, organism-based; in short: as §1
Gallus gallus [14] = species on record: Gallus gallus; assay: Agonist activity at cholinergic receptor in chicken biventer cervicis nerve muscle assessed as blockade of twitch response at 10 to 200 ug/ml in presence of choline
Felis catus [15] = assay: Reduction of fused incomplete tetanic contraction in soleus muscle of electrically stimulated cat at 0.2 to 3 mg/kg, iv; assay type: functional, organism-based; in short: as §1
Felis catus [16] = assay: Reduction of fused incomplete tetanic contraction in soleus muscle of electrically stimulated cat at 0.2 to 3 mg/kg, iv in presence of antagonist propranalol; assay type: functional, organism-based; in short: as §3
Cavia porcellus [17] = species on record: Cavia porcellus; assay: Agonist activity at muscarinic acetylcholine receptor in guinea pig ileum smooth muscle assessed as contraction measured after compound washout; assay type: tissue-based; in short: as §5
Cavia porcellus [18] = species on record: Cavia porcellus; assay: Agonist activity at muscarinic acetylcholine receptor in guinea pig ileum smooth muscle assessed as contraction in presence of atropine; assay type: tissue-based
In short: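 Guinea pig ileum was kept in Tyrode solution at 32 °C and aerated. Isotonic contractions were recorded, and concentration–effect curves were repeated after atropine 1×10^-8 M. Points are means of at least four experiments.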

Gallus gallus [19] = species on record: Gallus gallus; assay: Agonist activity at cholinergic receptor isolated from chicken biventer cervicis nerve muscle assessed as >10 ug/ml
Acetylcholinesterase = molecular target: T2, Acetylcholinesterase (Gallus gallus, UniProt P36196); assay: Inhibition of acetylcholine esterase in chicken biventer cervicis muscle assessed as rate of acetylcholine hydrolysis by Ellman's method; design: species or system Muscle tissue; conditions: read-out: I50; in short: as §2
T2 sequence (P36196 whole entry): T1 sequence (whole entry)

Cavia porcellus [20] = species on record: Cavia porcellus; assay: Agonist activity at muscarinic acetylcholine receptor in guinea pig ileum smooth muscle assessed as contraction in presence of hexamethonium; assay type: tissue-based; in short: as §5
Gallus gallus [21] = species on record: Gallus gallus; assay: Agonist activity at cholinergic receptor in chicken biventer cervicis nerve muscle assessed as twitch blockade at 1 to 10 ug/ml
[22] = molecular target: T1, Acetylcholinesterase (Gallus gallus); assay: Inhibition of acetylcholine esterase in chicken biventer cervicis muscle assessed as rate of acetylcholine hydrolysis at 37 uM by Ellman's method; conditions: Muscle tissue; in short: as §2
Gallus gallus [23] = species on record: Gallus gallus; assay: (§6) Agonist activity at cholinergic receptor in chicken biventer cervicis nerve muscle assessed as twitch augmentation accompanied with contracture at 1 to 10 ug/ml
Gallus gallus [24] = species on record: Gallus gallus; assay: Agonist activity at cholinergic receptor isolated from chicken biventer cervicis nerve muscle assessed as >10 ug/ml measured after compound washout
Felis catus [25] = assay: Induction of fasiculated twitches in skeletal muscle of electrically stimulated cat at 0.2 to 3 mg/kg, iv relative to control; assay type: organism-based, Muscle tissue; design: dose 0.2-3 mg/kg, route intravenous; conditions: in vivo; in short: as §1
Gallus gallus [26] = species on record: Gallus gallus; assay: as §6; remark: listed apart in the source

In the case of `CC1NCCc2cc(O)c(O)cc21` (stereo unspecified), the Activity (Gallus gallus [1]) is reported as “Active”, the Activity (Felis catus [2]) is reported as “inactive” and the Activity (Felis catus [3]) is reported as “Dose-dependent effect”. For the same compound, the Activity [4] was 7.48 µmol/min/g, the Activity (Gallus gallus [5]) was “Active” and the Activity (Gallus gallus [6]) was “Active”. For the same compound, the Activity (Gallus gallus [7]) was “Active”, the Activity (Felis catus [8]) was “inactive” and the Activity (Felis catus [9]) was “Active”. For the same compound, the Activity (Felis catus [10]) was “inactive”, the Activity (Felis catus [11]) was “inactive” and the Activity (Cavia porcellus [12]) was “inactive”. For the same compound, the Activity (Felis catus [13]) was “Active”, the Activity (Gallus gallus [14]) was “Active” and the Activity (Felis catus [15]) was “Active”. For the same compound, the Activity (Felis catus [16]) was “inactive”.

With `C[N+](C)(C)CCOC(N)=O` the Activity (Cavia porcellus [17]) was “inactive”, the Activity (Cavia porcellus [18]) was “inactive” and the Activity (Gallus gallus [19]) was “Active”. The Activity (Cavia porcellus [12]) was “Active”.

`Br.CC1(C)NCCc2cc(O)c(O)cc21` was tested, and the Activity (Felis catus [2]) was “inactive”, the IC50 (Acetylcholinesterase) was 37 µM and the Activity (Felis catus [3]) was “Dose-dependent effect”. The Activity (Cavia porcellus [17]) was “inactive”, the Activity (Cavia porcellus [20]) was “Active” and the Activity (Gallus gallus [21]) was “inactive”. The Activity [22] was 3.55 µmol/min/g, the Activity (Gallus gallus [23]) was “Active” and the Activity (Cavia porcellus [18]) was “inactive”. For the same compound, the Activity (Gallus gallus [19]) was “Active”, the Activity (Gallus gallus [24]) was “inactive” and the Activity (Felis catus [25]) was “<= 100%”. For the same compound, the Activity (Gallus gallus [26]) was “Active”, the Activity (Felis catus [11]) was “inactive” and the Activity (Cavia porcellus [12]) was “Active”.

`CNC(=O)Oc1ccc2c(c1)[C@]1(C)CCN(C)[C@@H]1N2C` [PHYSOSTIGMINE] was tested, and the IC50 (Acetylcholinesterase) was 0.02 µM.
